HIF activator: HIF pathway transcriptional activation. U2OS HRE-luciferase reporter, luminescence; normalized: DMSO 0%, desferrioxamine 100%. activation, % at 7.5 µM (by protocol). 300,000 tested, 0.32% active;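 active = mean activation of at least 10% of the iron chelator positive control signal, with at least half of replicates also reaching 10%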
SR-BI DiI-HDL act: activators of SR-BI mediated HDL lipid uptake. activation, % at 12.5 µM. 320,000 tested, 0.096% active. CHO ldlA[mSR-BI] cells, DiI-HDL uptake fluorescence, 3 h; 100 = double the neutral-control signal. AID 504775;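 active = mean replicate activation of at least 60% and every replicate at or above 60%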;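 also: 0% = median plate neutral-control signal and 100% = twice that signal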
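System: CHO ldlA[mSR-BI] cells / Medium: HEPES-buffered (25 mM, pH 7.4) F12 plus 0.5% BSA / Probe or stimulus: labelled HDL, 10 µg/mL / Doses: single compound concentration, delivered by pin transfer / Schedule: 3 h, 37 °C / Measured by: DiI fluorescence, bottom read / Measure: cell-associated DiI fluorescence as measure of HDL uptake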
SR-BI DiI inh: mouse SR-BI HDL lipid transfer inhibition | Q61009 | ldlA[mSR-BI] CHO cells, DiI-HDL uptake fluorescence, 3 h | inhibition, % at 12.5 µM | 320,000 tested, 0.96% active | AID 488896;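 active = mean replicate inhibition of at least 70% and a set share of replicates each scoring 70 or more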;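 also: 0% = median of neutral control wells and 100% = median of positive control wells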
AHR act: activates the human aryl hydrocarbon receptor. activation, % at 5 µM. AHR-responsive luciferase reporter cells, luminescence. 320,000 tested, 2.5% active. P35869. AID 2796; in the data active = activation above about 47%;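 also: 0% = vehicle wells and 100% = reference agonist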
Target sequence (P35869 whole entry, looked up): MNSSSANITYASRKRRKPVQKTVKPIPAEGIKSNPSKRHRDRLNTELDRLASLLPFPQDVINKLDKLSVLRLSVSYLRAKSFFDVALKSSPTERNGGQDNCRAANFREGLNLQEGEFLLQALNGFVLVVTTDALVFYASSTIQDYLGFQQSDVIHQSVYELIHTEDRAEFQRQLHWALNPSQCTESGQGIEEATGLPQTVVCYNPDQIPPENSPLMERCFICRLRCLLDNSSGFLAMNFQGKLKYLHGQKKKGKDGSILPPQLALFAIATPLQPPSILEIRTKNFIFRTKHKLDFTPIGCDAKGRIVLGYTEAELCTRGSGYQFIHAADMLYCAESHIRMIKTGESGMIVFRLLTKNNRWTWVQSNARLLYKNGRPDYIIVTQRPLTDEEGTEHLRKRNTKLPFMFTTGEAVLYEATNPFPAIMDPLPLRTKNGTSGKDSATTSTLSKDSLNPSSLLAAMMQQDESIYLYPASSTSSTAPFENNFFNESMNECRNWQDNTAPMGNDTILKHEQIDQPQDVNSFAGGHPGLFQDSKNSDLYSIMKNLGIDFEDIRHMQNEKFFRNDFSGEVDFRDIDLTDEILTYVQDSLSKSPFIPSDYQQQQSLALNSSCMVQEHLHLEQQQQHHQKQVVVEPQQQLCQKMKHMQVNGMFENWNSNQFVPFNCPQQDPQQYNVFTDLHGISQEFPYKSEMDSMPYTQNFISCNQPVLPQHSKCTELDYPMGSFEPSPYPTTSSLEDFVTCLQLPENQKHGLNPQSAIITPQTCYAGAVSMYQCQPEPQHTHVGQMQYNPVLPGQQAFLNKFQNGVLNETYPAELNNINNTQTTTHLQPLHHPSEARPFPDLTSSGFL
GAA850 FXN act: frataxin GAA850 promoter activation | HEK293 lucGAA850 FXN promoter luciferase reporter, 24 h; percent of 10 µM SAHA response | activation, % at 6 µM | 360,000 tested, 0.56% active | AID 540364;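 active = activation above the average of all compounds screened plus 3 SD, cutoff fixed separately per campaign, cut at about 7.5% in these data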;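 also: 0% = DMSO wells and 100% = 10 µM SAHA wells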
ABCB6 inh 2: human ABCB6 transporter inhibition | Q9NP58 | K562-ABCB6 porphyrin accumulation, flow cytometry, 1 h; hits give low values | fluorescence ratio to DMSO, % at 10 µM | 360,000 tested, 0.19% active | AID 602162;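 active = fluorescence ratio to DMSO below 75%, the collection mean minus 3 SD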;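 also: signal is porphyrin accumulated inside mitochondria; 100% equals median channel fluorescence of DMSO control wells; lower ratio means ABCB6 inhibition with less porphyrin fluorescence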
An asterisk follows results filed as active; . = no result given. Most compounds without a hit are left out; they make up all but 3.9% or so of the library.

SMILES	HIF activator	SR-BI DiI-HDL act	SR-BI DiI inh	AHR act	GAA850 FXN act	ABCB6 inh 2
O=C(N/N=C/c1ccc(-c2ccccc2[N+](=O)[O-])o1)c1cccnc1	1	-14	14	55*	1	100
COc1ccc(OC)c(C(=O)COC(=O)c2ccc([N+](=O)[O-])o2)c1	.	3	-3	0	0	90
CCOc1ccc(OCCC(=O)OCC(=O)N2CCN(S(=O)(=O)c3ccc(Cl)cc3)CC2)cc1	0	6	-6	1	9.7*	98
CCn1c(SCc2nc3sc(C(=O)O)c(C)c3c(=O)[nH]2)nnc1-c1ccc(Cl)cc1	0	18	-18	-1	0	97
COc1ccc(C=C(c2ccc(OC)cc2)c2ccc(OC)cc2)cc1	-1	-72	72*	7	-2	102
NC(=S)N/N=C/c1ccc(-c2cc(Cl)ccc2Cl)o1	0	-99	99*	2	1	88
CCCOc1ccc(CNC(=S)Nc2ccccc2)cc1Cl	0	-17	17	76*	0	100
Cc1nn(CC(C)C)c(Cl)c1C(=O)N(C)CC(=O)Nc1ccc(Cl)cc1	.	.	.	.	-1	93
O=[N+]([O-])c1ccc(Nc2nc(N/N=C\c3ccc4c(c3)OCO4)nc(N3CCCCC3)n2)cc1	1	-62	62	71*	-3	94
CCCCOc1ccc(/C=C/C2=CC(C)(C)NC(=S)N2)cc1OCC	0	-89	89*	16	2	97
Cc1cc(=O)oc2cc(NC(=O)c3cccc(S(=O)(=O)N(C)C)c3)ccc12	3	.	.	7	4	96
Cc1ccccc1C(=O)N1CCN(c2ccc(NC(=O)c3ccccc3[N+](=O)[O-])cc2)CC1	0	-78	78*	-1	1	97
COc1cccc(/C=C/C(=O)OCC(=O)Nc2cccc(S(=O)(=O)N3CCOCC3)c2)c1OC	0	-14	14	0	-1	96
COCCCNC(=O)Cn1c(=O)n(Cc2ccc(C(=O)NCCc3ccc(OC)c(OC)c3)cc2)c(=O)c2ccccc21	0	-88	88*	-1	1	94
COc1ccc(/C=C2\SC(N)=NC2=O)cc1Cl	1	-23	23	0	-1	98
Cc1cc2nc(-c3ccccc3O)[nH]c2cc1C	.	-30	30	.	4	94
O=C(c1ccc(Cl)cc1)c1oc2ccccc2c1CS(=O)c1ccc(Cl)cc1 (configuration not stated)	0	9	-9	3	2	98
CCn1c(O)c(N=NC(=O)CNC(=O)/C=C/c2ccccc2)c2ccccc21	0	-35	35	8	1	98
CCOc1ccccc1N(CC(=O)Nc1ccccc1)S(=O)(=O)c1ccccc1	-21	-7	7	4	0	94
Cc1nn(C(C)C(=O)NCCCN(Cc2ccccc2)C(C)C)c(=O)c2c1sc1ccccc12 (configuration not stated)	0	6	-6	1	1	99
COc1cc(SC)ccc1C(=O)Nc1ccc(Br)cn1	-2	-54	54	0	-9	94
O=[N+]([O-])c1ccc(C2Oc3ccccc3C3CC(c4ccccc4)=NN32)s1 (configuration not stated)	.	.	.	59*	.	.
COc1cccc(C(=O)NC(=S)Nc2ccc3c4c(cccc24)CC3)c1	2	-29	29	67*	2	158
C=CCOc1cccc(C2C(C(=O)c3ccco3)=C(O)C(=O)N2Cc2cccnc2)c1 (configuration not stated)	0	2	-2	0	-1	111
O=c1c(-c2ccco2)[n+]([O-])c2ccccc2n1OCc1ccccc1	0	-41	41	61*	1	114
SMILES	HIF activator	SR-BI DiI-HDL act	SR-BI DiI inh	AHR act	GAA850 FXN act	ABCB6 inh 2
COc1cc(/C=N/Nc2nc3ccccc3[nH]2)ccc1O	6	-25	25	55*	-2	92
CCC1(C)N=C(c2ccc3c(c2)OCO3)CC(c2ccccc2O)N1 (configuration not stated)	.	5	-5	73*	5	99
Cn1c(=O)c2c(ncn2CC(=O)N/N=C/C=C/c2ccccc2[N+](=O)[O-])n(C)c1=O	0	.	.	61*	.	.
N#CC(C(=O)Nc1cccc(Cl)c1)=C1Nc2ccccc2N1	-2	-73	73*	5	0	96
Cc1nc2c(Br)c3nc(C(F)(F)F)[nH]c3c(Br)c2[nH]1	0	20	-20	8	-2	103
COc1ccc(NC(=S)N2CCC(NC(=O)c3ccc(OC)cc3)CC2)cc1	0	-35	35	0	2	74*
COc1ccc(CN(C)C(=O)c2ccc3ccccc3n2)cc1F	-1	8	-8	4	4	160
COc1ccc(/C=N/NC(=O)c2cccnc2)c2ccccc12	-3	8	-8	26	0	96
CCOCCOC(=O)c1[nH]c2c(c1C)C(=O)CC(c1ccc(N(C)C)cc1)C2 (configuration not stated)	2	-43	43	8	1	93
CCCc1nc2cc3c(cc2[nH]1)n(C)c(=O)n3C	0	8	-8	75*	0	93
CC(OC(=O)Cc1n[nH]c(=O)c2ccccc12)C(=O)Nc1ccccc1[N+](=O)[O-] (configuration not stated)	0	10	-10	2	3	95
CCOc1cc(/C=N/NC(=O)c2c(-c3ccccc3)noc2C)ccc1O	100*	-1	1	5	0	96
COC(=O)CC1C(=O)NCCN1C(=O)CSc1nnc(Nc2ccc(OC)cc2)s1 (configuration not stated)	236*	24	-24	7	-1	95
Cc1sc(NC(=O)C2=COCCO2)nc1-c1ccc(F)cc1	2	-63	63	52*	4	100
C[C@@H](NC(=O)C(=O)c1c[nH]c2ccccc12)c1ccccc1	0	20	-20	7	1	96
O=C(NNC(=O)c1ccc(O)cc1O)c1ccc(Cl)cc1	0	24	-24	11	2	93
Cc1nnc(-c2cccc(Br)c2)c2cn(-c3ccccc3)nc12	0	-55	55	48*	-2	149
Cc1ccc(-n2nc(C)c3c2OC(N)=C(C#N)C3c2ccoc2)cc1 (configuration not stated)	0	9	-9	51*	-1	91
O=C(CSc1ncnc2c1cnn2-c1ccccc1)NC1CCS(=O)(=O)C1 (configuration not stated)	.	7	-7	23	-2	103
Cc1ccc(C(C)(C)C)c(OCCCn2ccnc2)c1	-1	-35	35	48*	1	98
O=C(Cc1nnc(NC(=O)c2ccccc2)s1)N/N=C\c1ccc(O)c(O)c1	0	13	-13	56*	0	97
N=c1n(CCN2CCCCC2)c2ccccc2n1CC(=O)c1cccc([N+](=O)[O-])c1	0	-68	68	46	2	94
Cc1ccccc1C(=O)N1CCN(c2ccc(NC(=O)c3cccnc3Cl)cc2)CC1	0	-76	76*	-4	-2	99

Compound activity from PubChem.
